Columns and labels:
Format in all cases: functional
Details in all cases: read-out: ED50 (the source's name)
MOLT-4 = test: Cytotoxicity against human MOLT4 cells by Alamar blue assay
Outline: (§1)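 Cell lines from ATCC. Growth inhibition measured by Alamar Blue read-out. ED50 reported as mean ± SEM of triplicate determinations; inactivity cutoff set at ED50 > 10 μM. 5-Fluorouracil run as positive control.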

HT-29 = test: Cytotoxicity against human HT-29 cells by Alamar blue assay; outline: as §1
P388 = test: Cytotoxicity against mouse P388 cells by Alamar blue assay; outline: as §1
K562 = test: Cytotoxicity against human K562 cells by Alamar blue assay; outline: as §1

Compound | EC50 (MOLT-4) | EC50 (HT-29) | EC50 (P388) | EC50 (K562)
C[C@H]1[C@H]2[C@H](C[C@H]3[C@@H]4CCC5=CC(=O)C=C[C@]5(C)[C@H]4CC[C@]23C)O[C@@]2(OC(=O)[C@@H](C)[C@H]2C)[C@H]1O | 9.9 µM | 7.5 µM |  | 
O=c1[nH]cc(F)c(=O)[nH]1 [FLUOROURACIL] | 7.7 µM | 7.7 µM | 6.2 µM | 21 µM
C[C@@H]1[C@H]([C@H]2OC(=O)[C@@H](C)[C@H]2C)O[C@H]2C[C@H]3[C@@H]4CCC5=CC(=O)C=C[C@]5(C)[C@H]4CC[C@]3(C)[C@@H]12 |  |  |  | 8.7 µM
C[C@@H]1[C@H]([C@H]2OC(=O)[C@H](C)[C@H]2C)O[C@H]2C[C@H]3[C@@H]4CCC5=CC(=O)C=C[C@]5(C)[C@H]4CC[C@]3(C)[C@@H]12 | 4.8 µM | 4.8 µM | 9.1 µM | 

From ChEMBL document CHEMBL2429784, “Withanolide-based steroids from the cultured soft coral Sinularia brassica” (2013)
